Experimental findings from ChEMBL document CHEMBL1155758, “Heliotropium huascoense resin exudate: chemical constituents and defensive properties” (J Nat Prod, 2001) are described below.

SMILES strings stand for the structures. Active and inactive are the calls of the source. The calls are words filed in the database; no cut-off is given here.

Assay [1] deals with Leptinotarsa decemlineata. Put plainly: Antifeedant activity against Leptinotarsa decemlineata adults by choice test. Format: functional, organism-based. Summed up: (§1)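 Choice feeding bioassay using adult beetles, newly emerged fifth-instar larvae or apterous adult aphids. Percent feeding inhibition (FI) and percent settling inhibition (SI) were calculated as previously described. Compounds giving FR/SI > 50% were taken into a dose-response test, with EC50 (dose giving 50% feeding reduction) obtained by linear regression of %FR or %SI on log dose.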

Assay [2] has as its system Spodoptera littoralis. Put plainly: Antifeedant activity against fifth instar Spodoptera littoralis L6 larvae assessed as food consumption at 20 ug/insect, po relative to control. Format: functional. Summed up: (§2)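 Larval consumption and biomass gain were expressed as % of control. Significance versus control was tested at p < 0.05 with LSD. A second ANCOVA was run on biomass gain with food consumption as covariate to detect postingestive effects.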

Assay [3] deals with Leptinotarsa decemlineata. The experiment in a line: Antifeedant activity against Leptinotarsa decemlineata adults at 50 ug/cm'2 by no-choice test. Format: functional.
Assay [4] deals with Spodoptera littoralis. Put plainly: Antifeedant activity against fifth instar Spodoptera littoralis L6 larvae assessed as weight gain at 20 ug/insect, po relative to control. It counts as functional. Summed up: as §2
Assay [5] has as its system Spodoptera littoralis. The experiment in a line: Antifeedant activity against fifth instar Spodoptera littoralis L6 larvae. It counts as functional, organism-based. Summed up: as §1
For assay [6], the system named is Leptinotarsa decemlineata. The experiment in a line: Insecticidal activity against Leptinotarsa decemlineata adults assessed as mortality at 10 ug/insect dosed in to hemolymph injection after 72 hrs. Format: functional. The method, boiled down: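 Adult Colorado potato beetles, 20 per compound, each injected into the hemolymph with 10 µg of compound dissolved in DMSO. Mortality was scored for up to 3 days after injection. Percent mortality was analysed with contingency tables and corrected by Abbott's formula.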

For assay [7], the system named is Spodoptera littoralis. Put plainly: Antifeedant activity against fifth instar Spodoptera littoralis L6 larvae at 50 ug/cm'2. Format: functional. Summed up:
as §1

A further assay relates to Myzus persicae. Put plainly: Antifeedant activity against Myzus persicae apterous adults. Format: functional, organism-based. The method, boiled down: as §1
For assay [8], the system named is Leptinotarsa decemlineata. The experiment in a line: Antifeedant activity against Leptinotarsa decemlineata adults at 50 ug/cm'2 by choice test. Format: functional. The method, boiled down: as §1
Assay [9] concerns Leptinotarsa decemlineata. The experiment in a line: Antifeedant activity against Leptinotarsa decemlineata adults by no-choice test. Format: functional, organism-based.
The test system of a further assay is Fusarium verticillioides. Put plainly: Antifungal activity against Fusarium moniliforme assessed as inhibition of mycelial growth at 0.5 mg/mL. Particulars: read-out: GI. Format: functional. The method, boiled down: (§3)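 Single-dose test at 0.5 mg/mL against the plant pathogens; activity estimated as percent mycelial growth inhibition.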
Assay [10] relates to Spodoptera littoralis. Put plainly: Antifeedant activity against fifth instar Spodoptera littoralis L6 larvae at 100 ug/cm'2. Format: functional. The method, boiled down:
as §1

The subject of the next assay is Aspergillus niger. Put plainly: Antifungal activity against Aspergillus niger assessed as inhibition of mycelial growth at 0.5 mg/mL. Format: functional. As to conditions: read-out: GI. The method, boiled down:
as §3

`COC(=O)c1ccc(OC)c(C[C@@H]2C(C)(C)C(=O)C=C[C@@]2(C)O)c1`: the EC50 was determined as 50 ug.cm'-2 in assay [1], 17.4 ug.cm'-2 with Spodoptera littoralis [5] and 24.19 ug.cm'-2 in [9]. Further, the Activity in the assay on Spodoptera littoralis [2] is on record as 75.9%; in assay [3] it was 81.82%; in the assay with Spodoptera littoralis [4], 66.1%; in [6] it was 0%; in the assay with Spodoptera littoralis [7] it was 71.8%; in [8], 55.4%. Moreover, the outcome in the assay on Myzus persicae was inactive.

With `COc1ccc(C(=O)O)cc1C[C@@H]1C(C)(C)C(=O)C=C[C@@]1(C)O` (relative stereo), the EC50 in assay [1] was more than 50 ug.cm'-2; in the assay on Spodoptera littoralis [5] it was more than 100 ug.cm'-2; in assay [9] it was 50 ug.cm'-2. The Activity in the assay with Spodoptera littoralis [2] came out at 113.1%; in assay [3], 56.1%; in the assay on Spodoptera littoralis [4], 126.2%; in assay [6] it was 0%; in the assay on Spodoptera littoralis [7], 0%; in assay [8] it was 37%. In the assay with Myzus persicae, the outcome was inactive.

Consider `COC(=O)c1ccc2c(c1)C[C@@]1(O2)[C@@H](C)CC[C@@H](O)C1(C)C` [FILIFOLINOL], for which the inhibition of growth at 500 µg/mL in the assay with Fusarium verticillioides is 61%; in the assay on Aspergillus niger it was 36%. Moreover, the EC50 in assay [1] was more than 50 ug.cm'-2; in the assay with Spodoptera littoralis [5], more than 100 ug.cm'-2; in assay [9], more than 50 ug.cm'-2. Further, the Activity with Spodoptera littoralis [2] is 120.2%; in [3], 42.4%; with Spodoptera littoralis [4], 120.9%; in the assay on Spodoptera littoralis [10] it was 34.6%; in assay [6], 20%; in assay [8], 16.82%. Besides, the result with Myzus persicae was inactive.

Turning to `C[C@@H]1CC[C@@H]2C(C)(C)C[C@]3(C)CC=C[C@]123` [SILPHINENE], the EC50 in assay [1] was 0.27 ug.cm'-2; in assay [9], 2.7 ug.cm'-2. Further, the Activity in assay [6] worked out at 24%.
